High-throughput results: PubChem, several laboratories
Tb MetRS inh = Trypanosoma brucei MetRS inhibition; purified T. brucei MetRS, ATP depletion, Kinase-Glo luminescence; inhibition, % at 11.9 µM; 0.4% of 360,000 active;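 active means inhibition above a per-plate cutoff of the control wells' mean inhibition plus 3 SD, cut at about 5.5% in these data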;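 further: 0% = DMSO wells median and 100% = median of wells with control inhibitor compound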
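System: purified T. brucei MetRS enzyme / Detection: Kinase-Glo luciferase luminescence reporting remaining unconsumed ATP / Medium: HEPES buffer with MgCl2, KCl, DTT, spermine, BSA, pyrophosphatase / Replication: singlicate, one well per compound / Evaluation: percent inhibition relative to median high and low control wells / Schedule: 2 h aminoacylation at 25 °C after 15 min preincubation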
p-CIP stab down = p/CIP protein destabilization; Q05BA5; F442A p/CIP-EGFP cells, EGFP fluorescence, 16 h; decrease of EGFP signal, % at 10 µM; 0.01% of 290,000 active; AID 1984;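 active means EGFP signal decrease of at least 30% at 10 µM or well 3 SD below plate mean, unless failing retest; inactive means the rest, including hits failing retest or dose response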
PHOSPHO1 inh = PHOSPHO1 (human) inhibition; Q8TCT1; recombinant PHOSPHO1, absorbance phosphatase assay; inhibition, % at 13.3 µM; 1.1% of 290,000 active; AID 1565; in the data active means inhibition above about 60%
A3A deaminase = inhibitors of human APOBEC3A DNA deaminase. P31941. 0.41% of 330,000 active. inhibition, % at 20 µM. recombinant A3A, FAM/TAMRA ssDNA deamination fluorescence;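 active means at least 40% inhibition at 20 µM here, with at most 30% in a related deaminase screen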;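 further: plate controls were A3A with DMSO for no effect and wells lacking A3A enzyme for full effect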
APOBEC3G inh = inhibitors of human APOBEC3G DNA deaminase; Q9HC16; recombinant A3G, ssDNA deamination FAM/TAMRA fluorescence; inhibition, % at 20 µM; 0.28% of 330,000 active; AID 493012;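 active means inhibition of at least 40% at 20 µM, with no more than 30% in the related APOBEC3A deaminase screen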;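 further: plate controls were DMSO wells with A3G for no effect and wells lacking A3G enzyme for full effect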
Numbers without * were called inactive; x = no result shown. Most compounds without a hit are left out; they make up all but 1.8% or so of the library.

SMILES | Tb MetRS inh | p-CIP stab down | PHOSPHO1 inh | A3A deaminase | APOBEC3G inh
Cc1nc(NC(=O)/C=C/c2ccccc2)sc1C(=O)Nc1ccc(Cl)cc1 | 0 | -4 | 65* | -3 | -5
CC(=O)c1cc(C#N)c(SCc2ccncc2)nc1C | 0 | -1 | 69* | -1 | -2
Cc1ccc(Nc2nc(C)cs2)cc1 | 0 | -13 | 65* | 1 | -8
COc1ccc(NC(=O)COc2ccc(Br)cc2)c(OC)c1 | 0 | 3 | 60* | 0 | -3
CCOC(CC(=O)NNC(=O)c1c(-c2c(Cl)cccc2Cl)noc1C)OCC | 1 | -3 | 6 | -3 | -1
COc1ccc(NC(=O)NCCc2cccc(Cl)c2)cc1OC | 3 | 1 | 41 | -3 | -8
CCn1c(/C=C/c2c[nH]c3ccccc23)nc2ccccc2c1=O | 0 | -3 | 41 | -3 | -12
Cc1n(Cc2ccccc2)c2ccccc2[n+]1Cc1ccccc1 | 0 | -19 | 46 | -6 | -7
Cc1ccc(C(=O)NCC(=O)OCC(=O)NC(C)C2CC3CCC2C3)cc1 (stereo not given) | -1 | x | x | 23 | 0
Cn1c(CCNC(=O)OC(C)(C)C)n[nH]c1=S | -2 | -6 | 79* | -5 | -9
COc1cc(C(c2nnnn2C(C)(C)C)N2CCN(c3nc4ccccc4s3)CC2)ccc1O (stereo not given) | 0 | -7 | 61* | 1 | -3
CCOC(=O)N1CCN(C(=O)C2CCN(S(=O)(=O)c3ccc(NC(C)=O)cc3)CC2)CC1 | 0 | -4 | -12 | -3 | -4
Cc1cccc(C)c1NC(=O)Cn1c(=O)n(CCCC(=O)NCc2ccco2)c(=O)c2sccc21 | 0 | 5 | 16 | -3 | -6
CCOC(=O)c1ccc(Cl)c(NC(=O)c2ccc(-c3ccccc3)cc2)c1 | -1 | 1 | 66* | -2 | -8
C=CCN(CC=C)C(=S)Nc1ccc(OC)c(OC)c1 | -1 | -9 | -1 | -4 | -7
Cc1cc(C)nc(NC(=O)CSc2nc3ccccc3o2)n1 | 1 | -7 | 69* | 7 | 1
CCN1C(=O)C(CC(=O)Nc2ccc(OC)cc2)N(Cc2ccc(OC)c(OC)c2)C1=S (stereo not given) | 0 | -3 | 8 | -2 | -4
O=C1c2cccc3c([N+](=O)[O-])ccc(c23)C(=O)N1c1ccc(Cl)cn1 | 0 | -179 | 93* | 1 | -5
CN1CCN(C=NC2=NN(c3cccc(C(F)(F)F)c3)CC2)CC1 | 0 | -8 | -23 | -3 | -7
S=c1[nH]nc(-c2cc(-c3ccccc3)n[nH]2)n1/N=C/C=C/c1ccco1 | 0 | -4 | 23 | 40 | 51
O=C(CSc1nc(-c2ccccc2)nn1C(=O)c1ccccc1)Nc1cccc([N+](=O)[O-])c1 | 18* | -12 | 36 | -2 | -5
CCOc1cccc(C(=O)Nc2nnc(-c3ccco3)s2)c1 | -1 | 10 | 76* | -1 | -5
CCn1c(SCc2nc3ccccc3[nH]2)nnc1-c1ccc(OC)cc1 | 1 | -6 | 78* | 0 | -8
Cc1ccccc1-n1c(-c2ccco2)n[nH]c1=S | 0 | -6 | 6 | -7 | 37
CC(C)Oc1ccc(CNC(=S)N/N=C/c2ccc([N+](=O)[O-])cc2)cc1 | 0 | -11 | 74* | -3 | -5
SMILES | Tb MetRS inh | p-CIP stab down | PHOSPHO1 inh | A3A deaminase | APOBEC3G inh
CC(=O)c1cc(C(=O)c2ccccc2)sc1Nc1ccccc1 | 0 | -6 | 1 | 1 | -1
O=C(Nn1c(O)c(C=C2N=c3ccccc3=N2)sc1=S)c1ccccc1Cl | -11 | 6 | 79* | 0 | -1
Cc1noc(C)c1S(=O)(=O)N(C)C[C@H]1Oc2c(NC(=O)Nc3ccc(C(F)(F)F)cc3)cccc2C(=O)N([C@H](C)CO)C[C@@H]1C | 1 | x | x | 3 | 2
CCCCC(=O)Nc1nc(C)c(-c2csc(Nc3cc(Cl)ccc3OC)n2)s1 | 0 | 6 | 99* | -5 | -4
CCN(C(=O)CSC1=Nc2ccccc2C2CC=NN12)C1CCS(=O)(=O)C1 (stereo not given) | -1 | 3 | -10 | -4 | -9
NS(=O)(=O)c1ccc(CCNS(=O)(=O)c2ccc(Cl)s2)cc1 | 0 | x | x | -2 | -6
C=CCn1c(SCc2nc3ccccc3[nH]2)nnc1-c1cccc(OC)c1 | 4 | -7 | 71* | 2 | -6
CCOC(=O)C1=C(Nc2ccccc2)CC(C)(O)C(C(=O)OCC)C1c1ccc(Br)cc1 (stereo not given) | 0 | 0 | 2 | 1 | 2
COc1cccc(-n2c(SCC(N)=O)nnc2-c2c[nH]c3ccccc23)c1 | 11* | -5 | 38 | 1 | 2
CCCCn1c(-c2ccoc2C)n[nH]c1=S | 0 | -6 | -3 | 0 | 36
COc1cccc(C(=O)N2CCCc3ccccc32)c1OC | 0 | x | x | x | x
Cn1ccnc1Sc1nc2ccccc2nc1NS(=O)(=O)c1ccccc1 | -1 | -13 | 73* | -12 | -15
c1ccc2c(-c3nnc(SCc4cn5ccccc5n4)o3)c[nH]c2c1 | 2 | -7 | 85* | -18 | -5
